Source: ChEMBL document CHEMBL4673248, “Discovery and Characterization of BAY 1214784, an Orally Available Spiroindoline Derivative Acting as a Potent and Selective Antagonist of the Human Gonadotropin-Releasing Hormone Receptor as Proven in a First-In-Human Study in Postmenopausal Women” (J Med Chem, 2020)

Experiments:
[1] = Apparent permeability across basolateral to apical side in human Caco2 cells at 2 uM measured after 2 hrs by LC-MS/MS analysis; type: ADME, cell-based; conditions: Caco-2
Outline: (§1)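 Caco-2 monolayers grown 15 d, integrity checked by TEER. Compound 2 µM added apical or basolateral in FCS-free HEPES carbonate buffer pH 7.2, incubated 2 h at 37 °C. Both compartments sampled before and after, analysed by LC-MS/MS after MeOH precipitation. Papp computed from receiver peak area, surface area and time. Efflux ratio taken as Papp B–A/Papp A–B.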

[2] = Antagonist activity at cynomolgus monkey GnRH receptor expressed in CHO-K1 cells assessed as inhibition of buserelin-induced response preincubated for 20 mins followed by buserelin addition and measured after 60 mins by TR-FRET assay; type: cell-based; conditions: Macaca fascicularis
Outline: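 Frozen CHO-K1 cells expressing cynomolgus receptor: thawed, 1 h recovery at 37 °C with IP1-d2 tracer. 5000 cells/well in Ham's F12, 20 min preincubation with compound at rt. Buserelin added at 1× EC80 in HEPES stimulation buffer pH 7.4 with LiCl, 60 min at 37 °C. Lysis with Tb-anti-IP1 antibody (1:20), HTRF IP1 read after 60 min. Duplicates, up to 11 concentrations.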

[3] = Apparent permeability across apical to basolateral side in human Caco2 cells at 2 uM measured after 2 hrs by LC-MS/MS analysis; type: ADME, cell-based; conditions: Caco-2; outline: as §1
[4] = Maximum oral bioavailability in dog liver microsomes based well stirred liver model; type: ADME, Canis lupus familiaris, Microsome; conditions: read-out: Fmax
[5] = molecular target: T1, Cytochrome P450 1A2 (Homo sapiens, UniProt P05177); assay: Inhibition of CYP1A2 in human liver microsomes using phenacetin as substrate by LC-MS/MS analysis; type: ADME
T1 sequence (P05177 whole entry): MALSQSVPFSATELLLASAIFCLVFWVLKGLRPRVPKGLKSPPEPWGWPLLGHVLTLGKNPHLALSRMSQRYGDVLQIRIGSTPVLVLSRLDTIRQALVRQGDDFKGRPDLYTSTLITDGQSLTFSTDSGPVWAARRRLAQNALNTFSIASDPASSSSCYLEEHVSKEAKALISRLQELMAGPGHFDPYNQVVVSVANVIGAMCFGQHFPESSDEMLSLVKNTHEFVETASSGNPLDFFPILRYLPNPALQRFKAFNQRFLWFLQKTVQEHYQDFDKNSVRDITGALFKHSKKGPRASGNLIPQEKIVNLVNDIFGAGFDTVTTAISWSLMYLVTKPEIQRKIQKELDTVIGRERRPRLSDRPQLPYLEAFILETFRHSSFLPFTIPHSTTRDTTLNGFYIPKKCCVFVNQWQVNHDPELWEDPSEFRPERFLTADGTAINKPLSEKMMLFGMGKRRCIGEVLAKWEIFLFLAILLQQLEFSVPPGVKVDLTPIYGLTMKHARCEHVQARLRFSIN

[6] = Clearance in cynomolgus monkey liver microsomes; type: ADME, Macaca fascicularis, Microsome
[7] = test system: Cynomolgus monkey; assay: Suppression of orchiectomy-induced increase in plasma luteinizing hormone level in cynomolgus monkey at 20 mg/kg, po measured up to 24 hrs by RIA; type: functional, Macaca fascicularis; conditions: time hrs <=24
Outline: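 Orchiectomized cynomolgus monkeys given a single oral dose of 20 mg/kg. Plasma LH suppression expressed relative to baseline levels.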

[8] = Maximum oral bioavailability in cynomolgus monkey hepatocytes; type: ADME, Macaca fascicularis, Hepatocyte; conditions: read-out: Fmax
[9] = Lipophilicity, log D of the compound in pH 7.5 MeCN/H2O solution by reversed-phase HPLC analysis; type: physicochemical
Outline: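 Indirect reversed-phase HPLC at pH 7.5, calibrated with n-alkan-2-ones C3–C16. Compounds applied as 0.67 mM DMSO stocks in MeCN/H2O (1:1).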

[10] = Maximum oral bioavailability in human hepatocytes; type: ADME, Hepatocyte; conditions: read-out: Fmax
[11] = Clearance in cynomolgus monkey hepatocytes; type: ADME, cell-based, Macaca fascicularis, Hepatocyte
[12] = Maximum oral bioavailability in cynomolgus monkey liver microsomes based well stirred liver model; type: ADME, Macaca fascicularis, Microsome; conditions: read-out: Fmax
[13] = Half life in Wistar rat at 0.5 mg/kg, iv by LC-MS/MS analysis; type: ADME, organism-based; conditions: in vivo
[14] = Clearance in Wistar rat at 0.5 mg/kg, iv by LC-MS/MS analysis; type: ADME, organism-based; conditions: Wistar, in vivo
[15] = molecular target: Cytochrome P450 2C9 (Homo sapiens, UniProt P11712); assay: Inhibition of CYP2C9 in human liver microsomes using diclofenac as substrate by LC-MS/MS analysis; type: ADME
[16] = Oral bioavailability in Wistar rat at 2 mg/kg by LC-MS/MS analysis; type: ADME, organism-based; conditions: in vivo
[17] = Maximum oral bioavailability in Han Wistar rat hepatocytes at 1 uM measured after 2 to 90 mins by LC-MS/MS analysis; type: ADME, Hepatocyte; conditions: time 2-90 min, read-out: Fmax
[18] = molecular target: T2, Cytochrome P450 2C8 (Homo sapiens, UniProt P10632); assay: Inhibition of CYP2C8 in human liver microsomes using amodiaquine as substrate by LC-MS/MS analysis; type: ADME
T2 sequence (P10632 whole entry): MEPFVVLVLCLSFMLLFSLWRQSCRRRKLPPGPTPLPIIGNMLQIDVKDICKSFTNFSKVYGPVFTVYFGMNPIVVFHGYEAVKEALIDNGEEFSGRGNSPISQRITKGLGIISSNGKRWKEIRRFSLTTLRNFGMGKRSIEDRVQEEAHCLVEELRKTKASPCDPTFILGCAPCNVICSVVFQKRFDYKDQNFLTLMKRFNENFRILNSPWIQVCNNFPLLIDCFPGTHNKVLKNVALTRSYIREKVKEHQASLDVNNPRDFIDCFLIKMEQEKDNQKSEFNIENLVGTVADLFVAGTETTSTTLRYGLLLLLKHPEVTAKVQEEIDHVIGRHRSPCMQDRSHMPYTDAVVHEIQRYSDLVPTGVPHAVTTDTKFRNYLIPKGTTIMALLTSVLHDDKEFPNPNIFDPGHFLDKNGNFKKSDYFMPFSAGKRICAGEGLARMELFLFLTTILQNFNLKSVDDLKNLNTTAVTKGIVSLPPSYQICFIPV

[19] = molecular target: Cytochrome P450 2D6 (Homo sapiens, UniProt P10635); assay: Inhibition of CYP2D6 in human liver microsomes using dextromethorphan as substrate by LC-MS/MS analysis; type: ADME
[20] = Maximum oral bioavailability in human liver microsomes based well stirred liver model at 1 uM measured after 2 to 60 mins in presence of NADP generating system by LC-MS/MS analysis; type: ADME, Microsome; conditions: time 2-60 min, read-out: Fmax
Outline: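 Human liver microsomes at 0.5 mg/mL in 100 mM phosphate pH 7.4, 37 °C, G6P/NADP/G6PDH cofactor mix. Compound 1 µM, sampled at 2, 8, 16, 30, 45 and 60 min into cold MeOH, LC-MS/MS. Half-life to intrinsic clearance. Fmax from well-stirred model with liver blood flow 1.32 L/h/kg.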

Chain of Cytochrome P450 2C9 (P11712 whole entry): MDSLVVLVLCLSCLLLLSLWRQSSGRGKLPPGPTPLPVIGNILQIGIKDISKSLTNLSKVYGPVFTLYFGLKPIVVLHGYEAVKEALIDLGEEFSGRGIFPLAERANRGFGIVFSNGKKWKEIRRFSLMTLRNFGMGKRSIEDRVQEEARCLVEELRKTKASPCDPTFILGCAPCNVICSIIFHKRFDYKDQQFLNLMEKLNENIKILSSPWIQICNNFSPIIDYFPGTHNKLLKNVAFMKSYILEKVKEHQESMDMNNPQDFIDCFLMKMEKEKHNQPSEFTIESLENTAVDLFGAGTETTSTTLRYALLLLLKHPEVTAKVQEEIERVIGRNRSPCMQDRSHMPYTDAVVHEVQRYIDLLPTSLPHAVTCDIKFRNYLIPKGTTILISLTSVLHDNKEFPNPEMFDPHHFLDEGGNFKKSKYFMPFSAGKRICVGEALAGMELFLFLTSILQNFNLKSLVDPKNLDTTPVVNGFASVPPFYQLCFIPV
Chain of Cytochrome P450 2D6 (P10635 whole entry): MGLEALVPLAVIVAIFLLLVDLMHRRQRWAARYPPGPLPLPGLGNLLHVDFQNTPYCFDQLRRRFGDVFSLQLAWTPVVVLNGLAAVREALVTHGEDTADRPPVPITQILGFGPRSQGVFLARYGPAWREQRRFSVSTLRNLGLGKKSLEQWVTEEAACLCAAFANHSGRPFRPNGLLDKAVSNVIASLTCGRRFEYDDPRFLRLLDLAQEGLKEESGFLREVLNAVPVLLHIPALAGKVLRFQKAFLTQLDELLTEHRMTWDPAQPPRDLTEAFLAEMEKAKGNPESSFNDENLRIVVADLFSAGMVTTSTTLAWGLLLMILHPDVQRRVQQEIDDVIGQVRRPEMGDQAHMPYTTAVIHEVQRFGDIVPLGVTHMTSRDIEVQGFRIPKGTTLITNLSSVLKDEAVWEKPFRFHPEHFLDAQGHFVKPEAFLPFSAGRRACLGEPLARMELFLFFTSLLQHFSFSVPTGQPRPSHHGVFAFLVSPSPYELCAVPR

O=C(NCc1ncc(C(F)(F)F)cc1Cl)c1ccc2c(c1)C1(CCS(=O)(=O)CC1)[C@H](C1CC1)N2S(=O)(=O)c1ccc(F)cc1 [BAY-784]
Papp B→A at 2 h, 2 µM [1]: 12.9 ×10⁻⁶ cm/s
IC50 [2]: 35 nM
Papp A→B at 2 h, 2 µM [3]: 1.3 ×10⁻⁶ cm/s
Fh [4]: 85%
IC50 [5]: > 10000 nM
CLH [6]: 8.17 mL/min/kg
Activity [7]: <=60%
Fh [8]: 72%
chromatographic logD [9]: 3.6
Fh [10]: 93%
CLH [11]: 11.8 mL/min/kg
Fh [12]: 81%
half-life [13]: 16 h
clearance [14]: 9 mL/min/kg
IC50 [15]: > 10000 nM
bioavailability [16]: 48%
Fh at 1 µM [17]: 82%
IC50 [18]: 1000 nM
IC50 [19]: > 10000 nM
Fh at 1 µM [20]: 100%
